Measurements reported in ChEMBL document CHEMBL1144782, “Isoindolo[2,1-a]quinoxaline derivatives, novel potent antitumor agents with dual inhibition of tubulin polymerization and topoisomerase I” (2008).

Tested on: CCRF-CEM
Assay: Growth inhibition of human CEM cells after 72 hrs by MTT assay
Format: functional
Settings: not given
Outline: (§1)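 Growth inhibition by MTT after 72 h incubation. Resistant sublines: LoVoDoxo and MCF-7 MDR were kept in 0.1 µg/mL doxorubicin; CEMVbl-100 was selected against vinblastine. GI50 given as mean ± SEM of three independent experiments. Resistance index is resistant-line GI50 over parental GI50.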

**Q.** How did the GI50 turn out when O=c1[nH]c2cc(Cl)c(Cl)cc2n2cc3ccccc3c12 was run?
**A.** 2.2 µM

Tested on: NCI-H23
Assay: Antitumor activity against human NCI-H23 cells
Format: functional
Settings: not given
Outline: (§2)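 Run by the NCI in its in vitro disease-oriented screen of about 60 human tumour cell lines. For each line it reports pGI50 (50% net growth inhibition), pTGI (total growth inhibition) and pLC50 (50% net cell death), each as –log molar concentration. Where an effect was not reached within the tested range, the highest tested concentration was used.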

**Q.** What does the source list for O=c1[nH]c2cc(Cl)c(Cl)cc2n2cc3ccccc3c12?
**A.** GI50: 17.4 µM; LC50 (50% net cell kill): 56.2 µM

Same assay, conditions: read-out: pTGI (converted)

**Q.** With O=c1[nH]c2cc(Cl)c(Cl)cc2n2cc3ccccc3c12 as the molecule, how does the TGI read?
**A.** 30.9 µM

Tested on: NCI-H460
Assay: Antitumor activity against human NCI-H460 cells
Format: functional
Settings: not given
Outline: as §2

**Q.** Which GI50 does the source give for O=c1[nH]c2cc(Cl)c(Cl)cc2n2cc3ccccc3c12 here?
**A.** 18.6 µM

Same assay, conditions: read-out: Log LC50 (the source's name) (converted)

**Q.** For O=c1[nH]c2cc(Cl)c(Cl)cc2n2cc3ccccc3c12, which CC50 is on record?
**A.** 57.5 µM

Same assay, conditions: read-out: pTGI (converted)

**Q.** For O=c1[nH]c2cc(Cl)c(Cl)cc2n2cc3ccccc3c12, which TGI is on record?
**A.** 33.1 µM

Tested on: NCI-H226
Assay: Antitumor activity against human NCI-H226 cells
Format: functional
Settings: not given
Outline: as §2

**Q.** O=c1[nH]c2cc(Cl)c(Cl)cc2n2cc3ccccc3c12 was tested. Which GI50 did it give?
**A.** 18.6 µM

**Q.** And the LC50 (50% net cell kill)?
**A.** 69.2 µM

Same assay, conditions: read-out: pTGI (converted)

**Q.** How did the TGI turn out when O=c1[nH]c2cc(Cl)c(Cl)cc2n2cc3ccccc3c12 was run?
**A.** 35.5 µM

Tested on: HT-29
Assay: Antitumor activity against human HT29 cells
Format: functional
Settings: not given
Outline: as §2

**Q.** Which results are given for O=c1[nH]c2cc(Cl)c(Cl)cc2n2cc3ccccc3c12?
**A.** GI50: 28.8 µM; LC50: > 100 µM

Same assay, conditions: read-out: pTGI (converted)

**Q.** How did the TGI turn out when O=c1[nH]c2cc(Cl)c(Cl)cc2n2cc3ccccc3c12 was run?
**A.** > 100 µM

Tested on: CCRF-CEM
Assay: Antitumor activity against human CCRF-CEM cells
Format: functional
Settings: not given
Outline: as §2

**Q.** Which results are given for O=c1[nH]c2cc(Cl)c(Cl)cc2n2cc3ccccc3c12?
**A.** GI50: 21.9 µM; LC50: > 100 µM

Same assay, conditions: read-out: pTGI (converted)

**Q.** For O=c1[nH]c2cc(Cl)c(Cl)cc2n2cc3ccccc3c12, which TGI is on record?
**A.** 49 µM

Tested on: CCRF-CEM
Assay: Growth inhibition of human vinblastine-resistant CEM cells after 72 hrs by MTT assay
Format: functional
Settings: not given
Outline: as §1

**Q.** Which GI50 does the source give for O=c1[nH]c2cc(Cl)c(Cl)cc2n2cc3ccccc3c12 here?
**A.** 1.9 µM

Tested on: UACC-62
Assay: Antitumor activity against human UACC62 cells
Format: functional
Settings: not given
Outline: (§3)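 NCI 60-cell-line screen. Parameters were GI50 (50% net growth inhibition), TGI and LC50, each reported as –log molar concentration. Where an effect was not reached within the tested range, the highest tested concentration was used in the calculation.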

**Q.** O=c1[nH]c2cc(Cl)c(Cl)cc2n2cc3ccccc3c12 was tested. Which GI50 did it give?
**A.** 16.6 µM

**Q.** What about the LC50 of the same molecule?
**A.** 55 µM

Same assay, conditions: read-out: pTGI (converted)

**Q.** Which TGI does the source give for O=c1[nH]c2cc(Cl)c(Cl)cc2n2cc3ccccc3c12 here?
**A.** 30.2 µM

Tested on: U-251
Assay: Antitumor activity against human U251 cells
Format: functional
Settings: not given
Outline: as §3

**Q.** O=c1[nH]c2cc(Cl)c(Cl)cc2n2cc3ccccc3c12 was tested. Which GI50 did it give?
**A.** 16.2 µM

Same assay, conditions: read-out: Log LC50 (the source's name) (converted)

**Q.** Which CC50 does the source give for O=c1[nH]c2cc(Cl)c(Cl)cc2n2cc3ccccc3c12 here?
**A.** 55 µM

Same assay, conditions: read-out: pTGI (converted)

**Q.** For O=c1[nH]c2cc(Cl)c(Cl)cc2n2cc3ccccc3c12, which TGI is on record?
**A.** 30.2 µM

Tested on: ACHN
Assay: Antitumor activity against human ACHN cells
Format: functional
Settings: not given
Outline: as §2

**Q.** What does the source list for O=c1[nH]c2cc(Cl)c(Cl)cc2n2cc3ccccc3c12?
**A.** GI50: 15.5 µM; LC50 (50% net cell kill): 53.7 µM

Same assay, conditions: read-out: pTGI (converted)

**Q.** With O=c1[nH]c2cc(Cl)c(Cl)cc2n2cc3ccccc3c12 as the molecule, how does the TGI read?
**A.** 28.8 µM

Tested on: SF-268
Assay: Cell viability against human SF268 cells at 10 uM
Format: functional
Settings: not given

**Q.** O=c1[nH]c2cc(Cl)c(Cl)cc2n2cc3ccccc3c12 was tested. Which Activity did it give?
**A.** 13%

Tested on: Hs-578T
Assay: Antitumor activity against human HS578T cells
Format: functional
Settings: not given
Outline: as §2

**Q.** How did the GI50 turn out when O=c1[nH]c2cc(Cl)c(Cl)cc2n2cc3ccccc3c12 was run?
**A.** 20 µM

Same assay, conditions: read-out: Log LC50 (the source's name) (converted)

**Q.** O=c1[nH]c2cc(Cl)c(Cl)cc2n2cc3ccccc3c12 was tested. Which CC50 did it give?
**A.** > 100 µM

Same assay, conditions: read-out: pTGI (converted)

**Q.** For O=c1[nH]c2cc(Cl)c(Cl)cc2n2cc3ccccc3c12, which TGI is on record?
**A.** 52.5 µM

Tested on: T47D
Assay: Antitumor activity against human T47D cells
Format: functional
Settings: not given
Outline: as §3

**Q.** For O=c1[nH]c2cc(Cl)c(Cl)cc2n2cc3ccccc3c12, which GI50 is on record?
**A.** 30.9 µM

**Q.** And the LC50?
**A.** > 100 µM

Same assay, conditions: read-out: pTGI (converted)

**Q.** With O=c1[nH]c2cc(Cl)c(Cl)cc2n2cc3ccccc3c12 as the molecule, how does the TGI read?
**A.** 75.9 µM

Tested on: OVCAR-5
Assay: Antitumor activity against human OVCAR5 cells
Format: functional
Settings: not given
Outline: as §2

**Q.** Which results are given for O=c1[nH]c2cc(Cl)c(Cl)cc2n2cc3ccccc3c12?
**A.** GI50: 17 µM; LC50 (50% net cell death): 55 µM

Same assay, conditions: read-out: pTGI (converted)

**Q.** For O=c1[nH]c2cc(Cl)c(Cl)cc2n2cc3ccccc3c12, which TGI is on record?
**A.** 30.9 µM

Tested on: BT-549
Assay: Antitumor activity against human BT549 cells
Format: functional
Settings: not given
Outline: as §2

**Q.** Which results are given for O=c1[nH]c2cc(Cl)c(Cl)cc2n2cc3ccccc3c12?
**A.** GI50: 26.3 µM; LC50 (50% net cell kill): > 100 µM

Same assay, conditions: read-out: pTGI (converted)

**Q.** O=c1[nH]c2cc(Cl)c(Cl)cc2n2cc3ccccc3c12 was tested. Which TGI did it give?
**A.** 57.5 µM

Tested on: SF-295
Assay: Antitumor activity against human SF295 cells
Format: functional
Settings: not given
Outline: as §2

**Q.** How did the GI50 turn out when O=c1[nH]c2cc(Cl)c(Cl)cc2n2cc3ccccc3c12 was run?
**A.** 16.2 µM

Same assay, conditions: read-out: Log LC50 (the source's name) (converted)

**Q.** With O=c1[nH]c2cc(Cl)c(Cl)cc2n2cc3ccccc3c12 as the molecule, how does the CC50 read?
**A.** 55 µM

Same assay, conditions: read-out: pTGI (converted)

**Q.** Which TGI does the source give for O=c1[nH]c2cc(Cl)c(Cl)cc2n2cc3ccccc3c12 here?
**A.** 30.2 µM

Tested on: MOLT-4
Assay: Antitumor activity against human MOLT4 cells
Format: functional
Settings: not given
Outline: as §2

**Q.** With O=c1[nH]c2cc(Cl)c(Cl)cc2n2cc3ccccc3c12 as the molecule, how does the GI50 read?
**A.** 18.6 µM

**Q.** What about the LC50 of the same molecule?
**A.** 72.4 µM

Same assay, conditions: read-out: pTGI (converted)

**Q.** Which TGI does the source give for O=c1[nH]c2cc(Cl)c(Cl)cc2n2cc3ccccc3c12 here?
**A.** 37.2 µM

Tested on: TK-10
Assay: Antitumor activity against human TK10 cells
Format: functional
Settings: not given
Outline: as §3

**Q.** With O=c1[nH]c2cc(Cl)c(Cl)cc2n2cc3ccccc3c12 as the molecule, how does the GI50 read?
**A.** 16.6 µM

Same assay, conditions: read-out: Log LC50 (the source's name) (converted)

**Q.** O=c1[nH]c2cc(Cl)c(Cl)cc2n2cc3ccccc3c12 was tested. Which CC50 did it give?
**A.** 55 µM

Same assay, conditions: read-out: pTGI (converted)

**Q.** For O=c1[nH]c2cc(Cl)c(Cl)cc2n2cc3ccccc3c12, which TGI is on record?
**A.** 30.2 µM

Tested on: UACC-257
Assay: Antitumor activity against human UACC257 cells
Format: functional
Settings: not given
Outline: as §3

**Q.** How did the GI50 turn out when O=c1[nH]c2cc(Cl)c(Cl)cc2n2cc3ccccc3c12 was run?
**A.** 20.4 µM

**Q.** And the LC50?
**A.** > 100 µM

Same assay, conditions: read-out: pTGI (converted)

**Q.** Which TGI does the source give for O=c1[nH]c2cc(Cl)c(Cl)cc2n2cc3ccccc3c12 here?
**A.** 49 µM

Tested on: KM12
Assay: Antitumor activity against human KM12 cells
Format: functional
Settings: not given
Outline: as §2

**Q.** With O=c1[nH]c2cc(Cl)c(Cl)cc2n2cc3ccccc3c12 as the molecule, how does the GI50 read?
**A.** 17.4 µM

**Q.** What about the LC50 (50% net cell death) of the same molecule?
**A.** 56.2 µM

Same assay, conditions: read-out: pTGI (converted)

**Q.** O=c1[nH]c2cc(Cl)c(Cl)cc2n2cc3ccccc3c12 was tested. Which TGI did it give?
**A.** 30.9 µM

Tested on: OVCAR-8
Assay: Antitumor activity against human OVCAR8 cells
Format: functional
Settings: not given
Outline: as §2

**Q.** For O=c1[nH]c2cc(Cl)c(Cl)cc2n2cc3ccccc3c12, which GI50 is on record?
**A.** 18.6 µM

**Q.** And the LC50 (50% net cell death)?
**A.** 57.5 µM

Same assay, conditions: read-out: pTGI (converted)

**Q.** Which TGI does the source give for O=c1[nH]c2cc(Cl)c(Cl)cc2n2cc3ccccc3c12 here?
**A.** 32.4 µM

Tested on: SW-620
Assay: Antitumor activity against human SW620 cells
Format: functional
Settings: not given
Outline: as §3

**Q.** Which GI50 does the source give for O=c1[nH]c2cc(Cl)c(Cl)cc2n2cc3ccccc3c12 here?
**A.** 15.8 µM

Same assay, conditions: read-out: Log LC50 (the source's name) (converted)

**Q.** With O=c1[nH]c2cc(Cl)c(Cl)cc2n2cc3ccccc3c12 as the molecule, how does the CC50 read?
**A.** 53.7 µM

Same assay, conditions: read-out: pTGI (converted)

**Q.** With O=c1[nH]c2cc(Cl)c(Cl)cc2n2cc3ccccc3c12 as the molecule, how does the TGI read?
**A.** 29.5 µM

Tested on: MCF7
Assay: Growth inhibition of human multidrug-resistant MCF7 cells after 72 hrs by MTT assay
Format: functional
Settings: MCF7, 72 h
Outline: as §1

**Q.** Which GI50 does the source give for O=c1[nH]c2cc(Cl)c(Cl)cc2n2cc3ccccc3c12 here?
**A.** 7.6 µM

Tested on: SR
Assay: Antitumor activity against human SR cells
Format: functional
Settings: not given
Outline: as §3

**Q.** O=c1[nH]c2cc(Cl)c(Cl)cc2n2cc3ccccc3c12 was tested. Which GI50 did it give?
**A.** 17.4 µM

**Q.** And the LC50?
**A.** 87.1 µM

Same assay, conditions: read-out: pTGI (converted)

**Q.** How did the TGI turn out when O=c1[nH]c2cc(Cl)c(Cl)cc2n2cc3ccccc3c12 was run?
**A.** 38.9 µM
